# pEC50, pIC50: −log10 of the molar value. The source made the active and inactive calls. The rule behind the calls is not given here.
# Columns and labels:
# Plasmodium falciparum [1] = test: Inhibition of Plasmodium falciparum falcipain-2 up to 50 uM
# HEK-293T = test: Cytotoxicity against HEK293T cells after 48 hrs by MTT assay; type: cell-based; details: Homo sapiens
# [2] = Selectivity index, ratio of EC50 for HEK293T cells to IC50 for chloroquine-resistant ring stage Plasmodium falciparum W2; type: functional, HEK-293T
# Plasmodium falciparum [3] = test: Antiplasmodial activity against chloroquine-resistant ring stage Plasmodium falciparum W2 infected in human RBC after 48 hrs by flow cytometric analysis; type: functional, organism-based; details: W2, 48 h
# Summary of the method: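 Ring-stage W2 parasites at 1% in human erythrocytes, synchronized with 5% sorbitol. Incubated with compound 48 h at 37 °C in RPMI-1640 with 25 mM HEPES pH 7.4, 10% heat-inactivated human serum (or 0.5% Albumax/2% human serum) and hypoxanthine, under 3% O₂/5% CO₂/[…]. Cells fixed in 2% formaldehyde, stained in PBS with NH₄Cl, 0.1% Triton X-100 and 1 nM YOYO-1, then counted by flow cytometry.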
# [4] = Water-lipid distribution coefficient, log D of the compound at pH 7.4; type: physicochemical
# [5] = Lipid accumulation ratio of the compound; type: physicochemical
# Summary of the method: (§1)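 Calculated rather than measured. VAR: predicted trapping in acidic digestive vacuole from pH-dependent water/lipid distribution (log D). LAR: expected fraction concentrating in the vacuole's lipid component.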
# [6] = Vacuolar accumulation ratio of the compound; type: ADME; summary of the method: as §1
# [7] = Water-lipid distribution coefficient, log D of the compound at pH 5.2; type: physicochemical
# [8] = Inhibition of hemozoin-like crystal formation up to 1 mM after 5 days; type: functional
# Summary of the method: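 Hemozoin-like crystal stock suspension sonicated 3 min and diluted in fresh broth medium. Compounds in wells at 0–1000 final concentration after 0.22 filtration. Incubated at 37 °C, 5% CO₂, 5 days, then scored for presence or absence of crystal growth. Triplicate.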
# [9] = Inhibition of hemozoin-like crystal formation after 5 days; type: functional; details: 120 h
# Summary of the method: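 Hemozoin-like crystal stock suspension sonicated 3 min, diluted in fresh broth. Compounds 0.22-filtered, then added across a 0–1000 final range. Incubated 37 °C, 5% CO2 for 5 days, scored for presence or absence of crystal growth. Triplicate.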
# Plasmodium falciparum [10] = test: Antimalarial activity against chloroquine-resistant ring stage Plasmodium falciparum Dd2 infected in human erythrocytes after 48 hrs by SYBR Green I staining-based isobologram method in presence of chloroquine; type: functional
# Summary of the method: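 Fixed-ratio isobologram: IC50s of each drug alone found first, then 2-fold dilution dose-response series at IC50 ratios 5:0, 4:1, 3:2, 2:3, 1:4, 0:5. Early ring-stage parasitized erythrocytes at 1% parasitaemia, 3% haematocrit, triplicate wells, 48 h at 37 °C. Growth read by SYBR Green I fluorescence, nonlinear regression. Interaction from sum of FICs (IC50 in combination/IC50 alone).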
# [11] = Inhibition of Plasmodium falciparum falcipain-2
SMILES,inhibition (Plasmodium falciparum [1]),pEC50 (HEK-293T),Selectivity Index [2],pIC50 (Plasmodium falciparum [3]),logD [4],Ratio [5],Ratio [6],logD [7],inhibition [8],MIC [9] [µM],CI (Plasmodium falciparum [10]),pIC50 [11]
O=C1/C(=C/c2ccc(-c3ccc(Cl)cc3)cc2)Oc2ccccc21,inactive,< 4.00,>10,< 5.00,–,–,–,–,–,–,–,–
O=C1/C(=C/c2ccc(F)cc2F)Oc2cc(O)ccc21,inactive,< 4.00,>10,< 5.00,–,–,–,–,–,–,–,–
O=Cc1ccc(-c2cccc(/C=C3\Oc4ccccc4C3=O)c2)cc1,inactive,< 4.00,>10,< 5.00,–,–,–,–,–,–,–,–
O=C1/C(=C/c2cccc(-c3ccc(F)cc3)c2)Oc2ccccc21,inactive,< 4.00,>23,5.36,–,–,–,–,–,–,–,–
O=C1/C(=C/c2cccc(Cc3ccccc3)c2)Oc2ccccc21,inactive,4.15,>31,5.64,–,–,–,–,–,–,–,–
COc1cc(/C=C2\Oc3cc(O)ccc3C2=O)cc(OC)c1OC,inactive,< 4.00,>10,< 5.00,–,–,–,–,–,–,–,–
O=C1/C(=C/c2ccc(-c3cnc4ccccc4c3)cc2)Oc2ccccc21,inactive,< 4.00,>15,5.18,5.16,144366,1.19,5.08,–,–,–,–
O=C1/C(=C/c2ccc(-c3ccccc3)cc2)Oc2ccccc21,inactive,< 4.00,>10,< 5.00,–,–,–,–,–,–,–,–
COc1cc(/C=C2\Oc3ccccc3C2=O)cc(OC)c1OC,inactive,< 4.00,>10,< 5.00,–,–,–,–,–,–,–,–
O=C1/C(=C/c2ccc(Br)cc2)Oc2ccccc21,inactive,< 4.00,>31,5.49,–,–,–,–,–,–,–,–
O=C1/C(=C/c2ccc(-c3ccc(F)cc3)cc2)Oc2ccccc21,inactive,< 4.00,>10,< 5.00,–,–,–,–,–,–,–,–
O=C1/C(=C/c2ccc(Nc3ccccc3)cc2)Oc2ccccc21,inactive,< 4.00,>12,5.07,–,–,–,–,–,–,–,–
O=C1/C(=C/c2ccc(F)cc2F)Oc2ccccc21,inactive,< 4.00,>10,< 5.00,–,–,–,–,–,–,–,–
COc1cc(/C=C2\Oc3c(OC)cccc3C2=O)cc(OC)c1OC,inactive,< 4.00,>10,< 5.00,–,–,–,–,–,–,–,–
Nc1ccc(-c2ccc3c(c2)O/C(=C\c2ccccc2)C3=O)cn1,inactive,< 4.00,>33,5.52,5.18,150233,9.2,4.21,inactive,–,–,–
O=C1/C(=C/c2cccc(-c3ccccc3)c2)Oc2ccccc21,inactive,< 4.00,>19,5.28,–,–,–,–,–,–,–,–
O=C1/C(=C/c2ccccc2)Oc2cc(-c3ccc(F)cc3)ccc21,inactive,< 4.00,>10,< 5.00,–,–,–,–,–,–,–,–
Nc1ccc(-c2ccc(/C=C3\Oc4ccccc4C3=O)cc2)cn1,inactive,< 4.00,>27,5.43,3.67,4643,9.2,2.7,inactive,–,–,–
O=C1/C(=C/c2ccccc2)Oc2cc(O)ccc21,inactive,< 4.00,>10,< 5.00,–,–,–,–,–,–,–,–
O=C1/C(=C/c2ccc(NCc3ccccc3)cc2)Oc2ccccc21,inactive,< 4.00,>20,5.30,–,–,–,–,–,–,–,–
CCN(CC)Cc1c(O)ccc2c1O/C(=C\c1ccccc1)C2=O,–,< 4.00,>29,5.46,1.79,62,156,-0.4,inactive,–,–,–
CCN(CC)CCCC(C)Nc1ccnc2cc(Cl)ccc12 (centres undefined) [CHLOROQUINE],–,–,–,–,–,–,–,–,–,125,–,–

SMILES,inhibition (Plasmodium falciparum [1]),pEC50 (HEK-293T),Selectivity Index [2],pIC50 (Plasmodium falciparum [3]),logD [4],Ratio [5],Ratio [6],logD [7],inhibition [8],MIC [9] [µM],CI (Plasmodium falciparum [10]),pIC50 [11]
O=C1/C(=C/c2ccccc2)Oc2ccccc21 [(Z)-AURONE],inactive,< 4.00,>10,< 5.00,–,–,–,–,–,–,–,–
Cc1ccc(Oc2ccc(/C=C3\Oc4cc(O)ccc4C3=O)cc2)cc1,inactive,4.02,>16,5.23,–,–,–,–,–,–,–,–
Cc1ccc(Oc2ccc(/C=C3\Oc4ccccc4C3=O)cc2)cc1,inactive,< 4.00,>10,< 5.00,–,–,–,–,–,–,–,–
O=C1/C(=C/c2ccccc2Br)Oc2ccccc21,inactive,< 4.00,>10,< 5.00,–,–,–,–,–,–,–,–
O=C1/C(=C/c2ccc(Cc3ccccc3)cc2)Oc2ccccc21,inactive,4.06,>12,5.13,–,–,–,–,–,–,–,–
O=C1/C(=C/c2ccc(Cl)cc2Cl)Oc2ccccc21,inactive,4.17,<6.8,< 5.00,–,–,–,–,–,–,–,–
O=C1/C(=C/c2ccccc2)Oc2c1ccc(O)c2CN1CCOCC1,–,< 4.00,>30,5.48,2.42,265,17.2,1.19,inactive,–,1.06,–
COc1cccc2c1O/C(=C\c1ccc(F)cc1F)C2=O,inactive,< 4.00,>10,< 5.00,–,–,–,–,–,–,–,–
O=C1/C(=C/c2ccc(Oc3ccc(Cl)cc3)cc2)Oc2cc(O)ccc21,inactive,4.92,>1,5.01,–,–,–,–,–,–,–,–
COc1cccc2c1O/C(=C\c1ccccc1)C2=O,inactive,< 4.00,>10,< 5.00,–,–,–,–,–,–,–,–
COc1cccc2c1O/C(=C\c1ccc(Cl)cc1Cl)C2=O,–,< 4.00,>21,5.32,–,–,–,–,–,–,–,4.73
CN1CCN(Cc2c(O)ccc3c2O/C(=C\c2ccccc2)C3=O)CC1,–,< 4.00,>25,5.40,1.02,10.6,22589,-3.33,inactive,–,–,–
Nc1ccc(-c2cccc(/C=C3\Oc4ccccc4C3=O)c2)cn1,inactive,4.10,>31,5.59,3.67,4643,9.2,2.7,inactive,–,–,–
O=Cc1ccc(-c2ccc(/C=C3\Oc4ccccc4C3=O)cc2)cc1,inactive,< 4.00,>10,< 5.00,–,–,–,–,–,–,–,–
CN(C)c1ccc(/C=C2\Oc3cc(O)ccc3C2=O)cc1,inactive,< 4.00,>10,< 5.00,–,–,–,–,–,–,–,–
O=C1/C(=C/c2cccc(Br)c2)Oc2ccccc21,inactive,< 4.00,>21,5.33,–,–,–,–,–,–,–,–
O=C1/C(=C/c2ccccc2)Oc2c1ccc(O)c2CN1CCCCC1,–,< 4.00,>85,5.93,2.04,110,155,-0.15,inactive,–,–,–
O=C1/C(=C/c2ccc(Oc3ccc(Cl)cc3)cc2)Oc2ccccc21,inactive,< 4.00,>10,< 5.00,–,–,–,–,–,–,–,–
O=C1/C(=C/c2cccc(-c3ccc(Cl)cc3)c2)Oc2ccccc21,inactive,< 4.00,>10,< 5.00,–,–,–,–,–,–,–,–
O=C1/C(=C/c2ccc(Cl)cc2Cl)Oc2cc(O)ccc21,inactive,< 4.00,>10,< 5.00,–,–,–,–,–,–,–,–
O=C1/C(=C/c2ccccc2)Oc2cc(-c3ccccc3)ccc21,inactive,< 4.00,>10,< 5.00,–,–,–,–,–,–,–,–
CN(C)c1ccc(/C=C2\Oc3ccccc3C2=O)cc1,inactive,< 4.00,>13,5.10,–,–,–,–,–,–,–,–
